In PubChem BioAssay:
Inconclusive results are not listed.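 The calls were made as follows, unless noted: active = growth inhibition above 25% in both replicates, a cutoff set 3 SD above the mean; inconclusive = above 25% in only one replicate; inactive = the rest.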

Experiments:
[1] = OD615 S. cerevisiae growth inhibition, permissive medium, pilot counter-assay, permissive growth control for S. cerevisiae lifespan shortening project (AID 705); conditions: OD615, 24 h, at 10 µM, hits give high values
Summary of the method: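 System: S. cerevisiae with engineered DeaD lifespan system. Medium: SC raffinose/galactose permissive medium. Doses: single compound dose of 10 µM, 0.25% DMSO final. Schedule: 24 h exposure, 30 °C. Measured by: OD615 turbidity read. Read-out: growth inhibition.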

[2] = Restrictive medium S. cerevisiae growth inhibition, OD615, pilot screen of yeast lifespan reduction project, restrictive growth control (AID 706;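 active = growth inhibition above a set limit, 3 SD over mean compound inhibition, in both replicates, cut at about 43% in these data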;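 also: modified DeaD lifespan yeast strain shifted to restrictive glucose medium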); conditions: OD615, 48 h, at 10 µM, hits give high values
Summary of the method: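 Assay system – genetically modified Saccharomyces cerevisiae, DeaD replicative lifespan assay strain · Medium – CSMM-D glucose medium · Doses – 10 µM compound, 0.25% DMSO · Times – 4 h pre-incubation, 48 h exposure at 30 °C · Signal – optical density at 615 nm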

[3] = viability gain of MRP-1-high H69AR cells under doxorubicin, pilot screen, MRP-1 activator project, CellTiter-Glo, duplicate (AID 807;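 active = viability increase at or above a cutoff of the median across tested compounds plus 3 SD, cut at about 8.5% in these data, passing the limit was not always enough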;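 also: compound pretreatment 18-22 h then 72 h combined with doxorubicin; 0% = doxorubicin alone and 100% = vehicle without doxorubicin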); conditions: H69AR viability with doxorubicin, CellTiter-Glo luminescence; at 10 µM; hits give high values
[4] = growth suppression of beta-catenin knockout HCT116, pilot screen, human colon tumor cells (AID 823;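 active = cell viability at or below a set limit in both duplicate runs, the limit being the all-compound median minus 4 SD, cut at about 23% in these data, passing the limit was not always enough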;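 also: 0% = wells killed by 20 µM Hyamine and 100% = untreated DMSO cell wells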); conditions: CellTiter-Glo, 60 h, at 10 µM, hits give low values
[5] = growth suppression of PTEN-deleted HCT116, pilot screen, cell-based, HCT116 clonal line, CellTiter-Glo (AID 824;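 active = viability at or below 27.92% in each of two runs, the all-compound median minus 4 SD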;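 also: 0% = 20 µM Hyamine control and 100% = vehicle cell control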); conditions: 60 h, at 10 µM, hits give low values
[6] = inhibitors of the yeast RAM network, pilot screen, dse1pr::URA3 reporter, 5-FOA selection (AID 869;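 active = inhibition over a set limit, the all-compound mean plus 3 SD, in both replicate runs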;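 also: 0% = DMSO wells with no growth and 100% = 10 µM 1-NA-PP1 with full growth; RAM network block rescues cells from 5-FOA so hits raise OD615 growth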); conditions: S. cerevisiae dse1pr::URA3 5-FOA growth, OD615, 2 d; at 10 µM; hits give high values; strain carries analog-sensitive mutant Cbk1 kinase
[7] = RAM signaling pathway blockade in yeast – S. cerevisiae, Pdr1DBD-CYC8 efflux-inhibited sensitized strain, primary screen (AID 1298;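 active = RAM network inhibition above 8.4% in each of two replicates, 3 SD over the compound average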;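 also: 0% = DMSO untreated cells without growth and 100% = 10 µM 1-NA-PP1 full growth; higher means more yeast growth rescued from 5-FOA killing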); conditions: S. cerevisiae cbk1-as DSE1-URA3 strain, 5-FOA growth OD615, 2 d; at 50 µM; hits give high values

COc1ccc(C)cc1NC(=O)C1CCCN(S(=O)(=O)c2c(C)noc2/C=C/N(C)C)C1 (configuration not stated)
inactive: growth inhibition [1] -4.98% | growth inhibition [2] 3.38% | viability increase [3] -0.74% | viability [4] 102% | viability [5] 100% | inhibition [6] -0.18% | RAM network inhibition [7] 4.58%

CCOC(=O)Nc1sc(NS(=O)(=O)c2ccccc2)nc1C
inactive: growth inhibition [1] -10.4% | growth inhibition [2] 3.58% | viability increase [3] -0.61% | viability [4] 105% | viability [5] 104% | inhibition [6] 0.295% | RAM network inhibition [7] 2.87%

COc1ccc(NC(=O)c2c(-c3ccccc3)noc2C)c(OC)c1
inactive: growth inhibition [1] -16% | growth inhibition [2] -30.3% | viability increase [3] -1.79% | viability [4] 97.4% | viability [5] 92.6% | inhibition [6] 0.895% | RAM network inhibition [7] 3.75%

O=C(NC(Cc1ccc2c(c1)OCO2)C(=O)N1CCCC1C(=O)O)c1ccccc1 (configuration not stated)
inactive: growth inhibition [1] -2.82% | growth inhibition [2] 0.59% | viability increase [3] 0.05% | viability [4] 95.1% | viability [5] 98.1% | inhibition [6] 0.125% | RAM network inhibition [7] 6.49%

Fc1ccc(-c2nnc(-c3ccc(Cl)cc3Cl)o2)cc1
inactive: growth inhibition [1] -6.69% | growth inhibition [2] -11.2% | viability increase [3] -5.12% | viability [4] 70.6% | viability [5] 64.2% | inhibition [6] 3.06% | RAM network inhibition [7] 3.99%

COc1ccccc1CNC(=O)c1cnc2ccccn2c1=O
inactive: growth inhibition [1] -6.47% | growth inhibition [2] 8.2% | viability increase [3] -0.15% | viability [4] 97.8% | viability [5] 90.5% | inhibition [6] 0.36% | RAM network inhibition [7] 2.45%

COc1ccc(Cl)cc1S(=O)(=O)n1ccnc1C(C)C
inactive: growth inhibition [1] -8.68% | growth inhibition [2] -13% | viability increase [3] -2.46% | viability [4] 102% | viability [5] 93.3% | inhibition [6] 1.74% | RAM network inhibition [7] 2.15%

COc1ccc(CNC(=O)CCS(=O)(=O)c2cccc3nonc23)cc1
inactive: growth inhibition [1] -4.22% | growth inhibition [2] -26.3% | viability increase [3] -2.89% | viability [4] 95.8% | viability [5] 100% | inhibition [6] 1.94% | RAM network inhibition [7] 6.09%

CCC1CCCCN1Cc1ccc(OC)c(OC)c1 (configuration not stated)
inactive: growth inhibition [1] -7.04% | growth inhibition [2] -8.04% | viability increase [3] -2.09% | viability [4] 87.8% | viability [5] 96.9% | inhibition [6] 2.01% | RAM network inhibition [7] -1.61%

COc1ccc(OC)c2sc(NC(=O)C3COc4ccccc4O3)nc12 (configuration not stated)
inactive: growth inhibition [1] -19.7% | growth inhibition [2] -10.6% | viability increase [3] -3.63% | viability [4] 101% | viability [5] 95.6% | inhibition [6] -0.125% | RAM network inhibition [7] 2.87%

CCN1C(=O)c2ccccc2S(=O)c2ccc(C(=O)NCCCN3CCCC3=O)cc21 (configuration not stated)
inactive: growth inhibition [1] -7.88% | growth inhibition [2] -6.62% | viability increase [3] -3.1% | viability [4] 97.5% | viability [5] 87.7% | inhibition [6] 0.64% | RAM network inhibition [7] -1.15%

O=S(=O)(NC1=NCCCCC1)c1cccs1
inactive: growth inhibition [1] -0.86% | growth inhibition [2] -16.7% | viability increase [3] -0.2% | viability [4] 100% | viability [5] 98.2% | inhibition [6] 0.765% | RAM network inhibition [7] 5.54%

COc1ccc(CNc2nc3c(c(=O)[nH]c(=O)n3C)n2Cc2ccccc2C)cc1
inactive: growth inhibition [1] -14.8% | growth inhibition [2] -13.7% | viability increase [3] -4.3% | viability [4] 96.2% | viability [5] 89.5% | inhibition [6] 2.08% | RAM network inhibition [7] 2.1%

COc1cc(OC)c(Cl)cc1N
inactive: growth inhibition [1] -8.61% | growth inhibition [2] -16.7% | viability increase [3] -2.54% | viability [4] 98% | viability [5] 95.7% | inhibition [6] 1.47% | RAM network inhibition [7] 2.8%

COc1ccc(OC)c(C2C(C(N)=O)=C(C)Nc3nc(CCCO)nn32)c1 (configuration not stated)
inactive: growth inhibition [1] -12.9% | growth inhibition [2] -20.6% | viability increase [3] 0.09% | viability [4] 97.3% | viability [5] 95.6% | inhibition [6] 1.61% | RAM network inhibition [7] 5.21%

COc1ccc(OCCOC(=O)Nc2ccccc2)cc1
inactive: growth inhibition [1] -13.2% | growth inhibition [2] -6.21% | viability increase [3] 1.53% | viability [4] 93.4% | viability [5] 94.1% | inhibition [6] 1.64% | RAM network inhibition [7] 5.48%

CC1CCN(C(C(=O)Nc2ccc3c(c2)OCO3)c2ccccc2)CC1 (configuration not stated)
inactive: growth inhibition [1] 3.37% | growth inhibition [2] 10.4% | viability increase [3] -2.94% | viability [4] 83.8% | viability [5] 78.7% | inhibition [6] 2.49% | RAM network inhibition [7] 4.49%

CCN(CC)C1=CC(=O)OC12CCCCC2
inactive: growth inhibition [1] -13.1% | growth inhibition [2] 0.735% | viability increase [3] -2.99% | viability [4] 98.5% | viability [5] 93.7% | inhibition [6] 2.08% | RAM network inhibition [7] 9.79%

Fc1ccc(CN2CCCCCCC2)cc1F
inactive: growth inhibition [1] -3.83% | growth inhibition [2] -9.1% | viability increase [3] -3.13% | viability [4] 92.2% | viability [5] 95.7% | inhibition [6] -0.325% | RAM network inhibition [7] 0.52%

Cc1ccc2oc(=O)c3cnn(CC(=O)NCCN4CCOCC4)c3c2c1
inactive: growth inhibition [1] -5.79% | growth inhibition [2] -12% | viability increase [3] -0.17% | viability [4] 103% | viability [5] 97.7% | inhibition [6] 1.15% | RAM network inhibition [7] 5.06%

CCOc1ccc(-c2nnc(-c3ccco3)o2)cc1
inactive: growth inhibition [1] -1.61% | growth inhibition [2] 5.67% | viability increase [3] 1.72% | viability [4] 94.5% | viability [5] 101% | inhibition [6] 0.695% | RAM network inhibition [7] 2.38%

O=C(CSc1oc(-c2ccco2)nc1S(=O)(=O)c1ccc(F)cc1)NCC1CCCO1 (configuration not stated)
inactive: growth inhibition [1] -6.81% | growth inhibition [2] 0.32% | viability increase [3] -1.31% | viability [4] 101% | viability [5] 106% | inhibition [6] 0.295% | RAM network inhibition [7] 3.81%

O=C(CSc1nc2c(cnn2-c2ccc(F)cc2)c(=O)[nH]1)N1CCCCCC1
inactive: growth inhibition [1] -3.72% | growth inhibition [2] -9.65% | viability increase [3] -3.34% | viability [4] 94.2% | viability [5] 93% | inhibition [6] 1.53% | RAM network inhibition [7] -0.11%

O=C(Nc1ccc2c(c1)OCO2)C1COc2ccccc2O1 (configuration not stated)
inactive: growth inhibition [1] -13.5% | growth inhibition [2] -5.98% | viability increase [3] -3.15% | viability [4] 91.9% | viability [5] 99.8% | inhibition [6] 2.16% | RAM network inhibition [7] 3.35%

CC1CCCCC1NC(=O)CCS(=O)(=O)c1cccc2nonc12 (configuration not stated)
inactive: growth inhibition [1] -0.105% | growth inhibition [2] 2.68% | viability increase [3] -2.34% | viability [4] 98.9% | viability [5] 102% | inhibition [6] -0.06% | RAM network inhibition [7] 0.88%

Cc1cc(N2CCN(C3CCCCC3)CC2)nc2cccc(O)c12
inactive: growth inhibition [1] -7.5% | growth inhibition [2] -31.3% | viability increase [3] -4% | viability [4] 61% | viability [5] 62.8% | inhibition [6] 2.71% | RAM network inhibition [7] 4.45%

CCCc1cc(C(=O)Nc2cc(OC)c(Cl)cc2OC)no1
inactive: growth inhibition [1] -4.69% | growth inhibition [2] 4.3% | viability increase [3] -4.41% | viability [4] 89.5% | viability [5] 88.8% | inhibition [6] 0.45% | RAM network inhibition [7] 7.36%

O=C(Nc1ccncc1)c1ccccc1F
inactive: growth inhibition [1] -0.355% | growth inhibition [2] 0.36% | viability increase [3] -3.04% | viability [4] 94.3% | viability [5] 98% | inhibition [6] 1.06% | RAM network inhibition [7] 0.96%

O=C(CN1CCN(c2ncccn2)CC1)N1CCN(C(c2ccccc2)c2ccccc2)CC1
inactive: growth inhibition [1] -1.1% | growth inhibition [2] -2.38% | viability increase [3] -3.26% | viability [4] 84.8% | viability [5] 85% | inhibition [6] 1.64% | RAM network inhibition [7] 0.61%

CC1CCCC(NC(=O)c2ccc(CNc3c(N4CCCC4)c(=O)c3=O)cc2)C1C (configuration not stated)
inactive: growth inhibition [1] -6.62% | growth inhibition [2] 2.02% | viability increase [3] -2.4% | viability [4] 90.7% | viability [5] 84.4% | inhibition [6] 2.51% | RAM network inhibition [7] 2.5%

CC1CCN(c2nc(-c3ccccc3)c(C#N)c(=O)[nH]2)CC1
inactive: growth inhibition [1] -10.1% | growth inhibition [2] -13.7% | viability increase [3] -0.55% | viability [4] 101% | viability [5] 92.1% | inhibition [6] 1.46% | RAM network inhibition [7] 2.74%

O=C(c1cc2ccccn2n1)N1CCN(Cc2ccccc2)CC1
inactive: growth inhibition [1] 1.21% | growth inhibition [2] 7.58% | viability increase [3] -0.74% | viability [4] 104% | viability [5] 87.7% | inhibition [6] 0.99% | RAM network inhibition [7] 2.76%

CC(C)N(C(=O)CSc1nc2c([nH]1)c(=O)n(C)c(=O)n2C)c1ccccc1
inactive: growth inhibition [1] -4.33% | growth inhibition [2] -12.7% | viability increase [3] 1.94% | viability [4] 106% | viability [5] 102% | inhibition [6] 1.22% | RAM network inhibition [7] 6.3%

O=C(CN1C(=O)c2ccccc2S1(=O)=O)NC1CCCCCC1
inactive: growth inhibition [1] 2.58% | growth inhibition [2] -5% | viability increase [3] -1.02% | viability [4] 102% | viability [5] 101% | inhibition [6] 0.355% | RAM network inhibition [7] 4.59%

Cc1ccc(S(=O)(=O)N(CC(O)CN2CCCCC2)c2ccccc2)cc1 (configuration not stated)
inactive: growth inhibition [1] 0.475% | growth inhibition [2] 0.56% | viability increase [3] -2.49% | viability [4] 71.6% | viability [5] 96.6% | inhibition [6] 2.97% | RAM network inhibition [7] 3.38%

COc1ccccc1C(=O)NC(CCSC)C(=O)NCC(c1ccco1)N(C)C (configuration not stated)
inactive: growth inhibition [1] -10.1% | growth inhibition [2] -0.55% | viability increase [3] -2.48% | viability [4] 87.2% | viability [5] 89.5% | inhibition [6] 1.89% | RAM network inhibition [7] 1.92%
